Data taken from the EternaBench riboswitch data.

Tested on: MS2 coat protein
Assay: apparent Kd, MS2 coat protein; higher = weaker binding; RNA-MaP array; FMN 200 µM where present
How it was run: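 Stalled E. coli RNA polymerase transcribed each design on Illumina sequencing-chip clusters. The clusters were titrated with SNAP-549-labelled MS2 coat protein, starting at 0.7 or 1.5 nM and doubling up to 3 µM, first without ligand and then with constant ligand, in 100 mM Tris-HCl pH 7.5, 80 mM KCl, 4 mM MgCl2, BSA, DTT, yeast tRNA and Tween-20. Green signal was normalised to red-channel RNA signal and to the control-cluster median Fmax. The apparent Kd is the median of filtered binding-curve fits made for each cluster.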

[1] = designed as: ON switch for flavin mononucleotide, no ligand
[2] = ligand present: flavin mononucleotide, designed as: ON switch for flavin mononucleotide
[3] = designed as: OFF switch for flavin mononucleotide, no ligand
[4] = ligand present: flavin mononucleotide, designed as: OFF switch for flavin mononucleotide

GUGGUCAGACAUGAGGAUCACCCAUGUGGAAUAAAUAAGGAGAAGGAUAUGCAAUAUAGGAUAUAGUAGAAGGUCUGGUUGGUG
apparent Kd [1]: 83.5 nM | apparent Kd [2]: 97.2 nM

GUGGUCAGACAUGAGGAUCACCCAUGUGGAAUAAAUAAGGAGAAGGAUAUUAAAUAUAGGAUAUAUAAGAAGGUCUGGUUGGUG
apparent Kd [1]: 86.8 nM | apparent Kd [2]: 95.8 nM

GUGGUCAGACAUGAGGAUCACCCAUGUGGAAUAAAUAAGGAGAAGGAUAUUGAAUAUAGGAUAUACAAGAAGGUCUGGUUGGUG
apparent Kd [1]: 84.9 nM | apparent Kd [2]: 87 nM

GUGGUCAGACAUGAGGAUCACCCAUGUGGAAUAAAUAAGGGAGAGGAUAUAUAAUAUAGGAUAUAAUAGAAGGCUCGGUUGGUG
apparent Kd [1]: 82.5 nM | apparent Kd [2]: 111 nM

GUGGUCUGACAUGAGGAUCACCCAUGUGGAAUAAAUACGGGUUAGGAUAUCUUGAGGAUCACCCAAGAGAAGGGAUGGAUGGUC
apparent Kd [1]: 100 nM | apparent Kd [2]: 106 nM

GUGGUUCGCGAGAAGGGAGCUUAAGGACGCGGCUCAGGAUAUCGUACAUGAGGAUCACCCAUGUGCUGGCAUCUCCAGUGCGUG
apparent Kd [3]: 118 nM | apparent Kd [4]: 56.1 nM

GUGGUUGUCGUAGGAUAUGUAGGAUAUUCCUACAUGAGGAUCACCCAUGUUCGCAUGGAAGAAGGAUAGAAGGACGAUGACCAG
apparent Kd [1]: 76.7 nM | apparent Kd [2]: 388 nM

GUGUACAGAGGAUAUACAUAAGCUAGGAAACUAGCAUCUUCACAUGAGGAUCACCCAUGUAGAAGGCUGUACAC
apparent Kd [3]: 19.8 nM | apparent Kd [4]: 78.5 nM

GUGUACAGAGGAUAUACAUGAGCUAGGAAACUAGCAACCUCACAUGAGGAUCACCCAUGUAGAAGGCUGUACAC
apparent Kd [3]: 32.7 nM | apparent Kd [4]: 25.8 nM

GUGUACAGAGGAUAUACAUGGGCAUGGAAACAUGCAUCUUCACAUGAGGAUCACCCAUGUAGAAGGCUGUACAC
apparent Kd [3]: 34.7 nM | apparent Kd [4]: 21.3 nM

GUGUACAUCGGAGGAUAUCAUGUAAAUACAUGAGGAUCACCCAUGUCGAUGGAGACAUCGGAGAUUGAGAAGGCCGAUGUACCG
apparent Kd [1]: 169 nM | apparent Kd [2]: 9.35 nM

GUGUACGGAGGAUAUAUAUGGGCAGCAUACGCUGCAGCUUCACAUGAGGAUCACCCAUGUAGAAGGCUGUACAC
apparent Kd [3]: 25 nM | apparent Kd [4]: 200 nM

GUGUAGAUAGGAUAUGCUUUGAGCUUAUGAGAGUAUGCUCGACAUGAGGAUCACCCAUGUAGAAGGGUUUACAC
apparent Kd [4]: 52.5 nM

GUGUAGUCAGGAUAUACAUAGGAAGAGAAUAUAAUAUAAGUACAUGAGGAUCACCCAUGUAGAAGGGACAGUGU
apparent Kd [3]: 35.3 nM | apparent Kd [4]: 39.9 nM

GUGUAGUUAGGAUAUGCUGGAAUCUAGCGAAGCUAGGUUCCACAUGAGGAUCACCCAUGUAGAAGGGACUACAC
apparent Kd [4]: 73 nM

GUGUGAUUAAGAGGAUAUAUACAACAUGAGGAUCACCCAUGUACCCGUGUAGUAGAAGGUUUGUUUUUAUAUAAUAAUAUAAUU
apparent Kd [1]: 29.3 nM | apparent Kd [2]: 27.9 nM

GUGUUGUCAGGAUAUCUUACAUAACAAUCGUUGUUACCAUUGGAGAAGGGACAUGAGGAUCACCCAUGUUAUCC
apparent Kd [3]: 24.1 nM | apparent Kd [4]: 26.3 nM

GUUACCGUAGGAUAUACAUGAGGAUCACCCAUGUACUCAGUCGAUGGAUAAGAGUACUGUAGAAGGGCGCCGGC
apparent Kd [3]: 140 nM | apparent Kd [4]: 150 nM

GUUAGUUAAGGAUAUACAGGGAGCCGCGGCGUCUCGCCGCAACAUGAGGAUCACCCAUGUAGAAGGUGGCCAUU
apparent Kd [3]: 150 nM | apparent Kd [4]: 119 nM

GUUAGUUAAGGAUAUACUGGGAGCUGCGGCGUCUCGCCGCAACAUGAGGAUCACCCAUGUAGAAGGUGACCGUU
apparent Kd [3]: 640 nM | apparent Kd [4]: 285 nM

GUUAUAAAGGUAGGAUAUUGUAUUAUAAUUAAAUAAGAAGGAUCUCACAUGAGGAUCACCCAUGUAAGAGGAUCACCCAUGUAU
apparent Kd [3]: 9.63 nM | apparent Kd [4]: 8.14 nM

GUUCUUCCUGUAAGGAUAUCCAUGUAUCAAUGUAUGGAGAAGGUACAUGAGGAUCACCCAUGUCACCCGCGUUA
apparent Kd [3]: 16.6 nM | apparent Kd [4]: 39.8 nM

GUUGCACAAGUUAACAUGAGGAUCACCCAUGUCAAAAGACAUGAGGAUAUGGAUGUGAAGAUAAUCCAGAAGGCAUAAUGCUAA
apparent Kd [1]: 596 nM | apparent Kd [2]: 129 nM

GUUGCUUUCCGAGGAUAUUCAGGGCGUGGCUAUACAUGAGGAUCACCCAUGUGGCGGAAGCCUAGGGAGAAGGCGGGCUGCUUC
apparent Kd [1]: 18.4 nM | apparent Kd [2]: 16.3 nM

GUUGGCUGAGGAUAUGCUUGCGUGCUUUUGUGUCGCGGGUGACAUGAGGAUCACCCAUGUAGAAGGUGGUCGGC
apparent Kd [3]: 818 nM | apparent Kd [4]: 673 nM

GUUGUGUGAGGAUAUGCCUGGCCGUGAGGCCAGGUUGGGUGGCAGAAGGUACAUGAGGAUCACCCAUGUACGGG
apparent Kd [3]: 30 nM | apparent Kd [4]: 22.7 nM

GUUUAGUGAGGAUAUGUGGCAUCGCUCGAGCGCGGUCGGCUACAGAAGGCACAUGAGGAUCACCCAUGUUUCUC
apparent Kd [3]: 41.8 nM | apparent Kd [4]: 471 nM

GUUUCGUCAGGAUAUGUGGCUUCGAUCGUGCGAAGAAGGCUACAGAAGGCACAUGAGGAUCACCCAUGUUCGUC
apparent Kd [4]: 34.6 nM

GUUUCUAUAUGUUAUAUUUAACAGUCAGAAGGUGAUACUACGACAUGAGGAUCACCCAUGUAAUUCAAGGAUAUGAACUUAAUC
apparent Kd [1]: 1110 nM | apparent Kd [2]: 450 nM

GUUUGUUUUUAGAAGGUGCCGGCGAGAGCCGCAACAUGAGGAUCACCCAUGUGUCGGUGACGACGCAAGGAUAUGGAGGUGGAU
apparent Kd [1]: 127 nM | apparent Kd [2]: 77.8 nM

GUUUUUCCUCAUGUACAUGAGGAACAUGAGGAUCACCCAUGUAGAAGGAUUUCCCUUAAAUUAAGAUAGGAUAUACAUAUAUUU
apparent Kd [3]: 102 nM | apparent Kd [4]: 59.3 nM

UAAAAGACUAGCAAAUAAUCCUUCACAUGAGGAUCACCCAUGUAGGAUAUGAGCAGAAAAUCUGCUCAGAAGGACAUGCUAGUC
apparent Kd [3]: 3.22 nM | apparent Kd [4]: 3.68 nM

UAAACAUGAGGAUCACCCAUGUUAUGAUCGGUUGAUGAAUGUGAGGAUAUACUUAAUUUUAUGGAGUAGAAGGCACUGGGUUCU
apparent Kd [1]: 29.1 nM | apparent Kd [2]: 30 nM

UAAAUUUUAUGAUAUUAUGACAGUAGAAGGCUAUACAUGUUGAUACAUGAGGAUCACCCAUGUAUAGAGGAUAUAUACAAUUAU
apparent Kd [3]: 1050 nM | apparent Kd [4]: 315 nM

UAACCACAUGAGGAUCACCCAUGUGAGGAUAUGUCCAUAUUCGGCAAAUCGGAUAUGGACAGAAGGCACACCGG
apparent Kd [3]: 41.6 nM | apparent Kd [4]: 68.7 nM

UAAGUCGAGAAGAUAAUAAUGAAUACAUGAGGAUCACCCAUGUAGGAUAUGCAGUGGAAUACACUGCAGAAGGACAUACUCGAC
apparent Kd [3]: 14.3 nM | apparent Kd [4]: 16.9 nM

UAAGUGUGAGGAUAUGGUAAAGAUAAGAUGAUGAAAGAACUCCAGAAGGCACAUGAGGAUCACCCAUGUAGAUG
apparent Kd [3]: 39.4 nM | apparent Kd [4]: 141 nM

UAAUAAAACGAUCGGCGAUCCAUACAUGAGGAUCACCCAUGUAGAAGGGACUCUACAAAGUAGAGUCAGGAUAUACAAGAUCGA
apparent Kd [3]: 10 nM | apparent Kd [4]: 124 nM

UAAUAGGGAGGAUAUCCAAUAUAUGACAUGAGGAUCACCCAUGUUUCCACUCGUACCUCCGGAGAAGGCCCAUAAU
apparent Kd [3]: 21 nM | apparent Kd [4]: 18.7 nM

UAAUAUUUAUGAUAUUAUUACAUUAGAAGGCUAGACAUGUGGAUACAUGAGGAUCACCCAUGUAUAGAGGAUAUAGACAUAUAU
apparent Kd [3]: 31.8 nM | apparent Kd [4]: 53.6 nM

UAAUCUCAGAUAGGAUAUAUAGGAUAACUUAAGACCUAACAUGAGGAUCACCCAUGUGAUUAUUCGUAGAAGGAUCAUUGACCC
apparent Kd [2]: 171 nM

UAAUUUUGUCAAGGAUAUGUAAUAUAGAUUAGAAAACAUGAGGAUCACCCAUGUAUAUGGUGGGAACAGAAGGUGAAUGGUGUA
apparent Kd [3]: 165 nM | apparent Kd [4]: 155 nM

UACAUGAGGAUCACCCAUGUUUUGUCGUGUAUGGUAUUUAUCUAGGAUAUCAAUUGUUUUAUUUAUGAGAAGGAGAAUAUUAAU
apparent Kd [3]: 39.3 nM | apparent Kd [4]: 35.8 nM

UACAUGAGGAUCACCCAUGUUUUGUCGUGUAUGGUAUUUAUCUAGGAUAUCAAUUUGUUAAUUUAUGAGAAGGAGAAUAUUAAU
apparent Kd [3]: 35.3 nM | apparent Kd [4]: 38.3 nM

UACAUUACUGAGAAGGGAUAUAUAUAAUUUUAGUCAGGAUAUCGAUACAGUGCAGCAUGAGGACAUGAGGAUCACCCAUGUAUU
apparent Kd [1]: 20.5 nM | apparent Kd [2]: 17 nM

UACCCACAUGGGUAGUGGCAGCGUGAGGAUAUGGGUUGGAUACAUGAGGAUCACCCAUGUUCCUCCUAGAAGGCACUUGUAACC
apparent Kd [1]: 138 nM | apparent Kd [2]: 24.8 nM

UACCUGAGGCCAAGCUUUAGGUAUACAUGAGGAUCACCCAUGUAGGAUAUGGUAGGCUUUGCUUACCAGAAGGACAUGUUAAUU
apparent Kd [3]: 19 nM | apparent Kd [4]: 64.9 nM

UACGUACAGAAGUACUCCGGGUCCAGAAGGGACAUGAGGAUCACCCAUGUACCGUUGAUUGCUUGUCAGGAUAUGGACCCAGCC
apparent Kd [3]: 7.76 nM | apparent Kd [4]: 29 nM

UAGAAGUCAGGAUAUGCAUGGCGGGACUUGCGUCGUGGCGUGCAGAAGGGACAUGAGGAUCACCCAUGUAAAGC
apparent Kd [3]: 49 nM | apparent Kd [4]: 43 nM

UAGAAUCGAGGAUAUACAUGAGGAUCACCCAUGUGUGGCCAUACUGUGUGGUCGUCAGGUAGAAGGCGAUUAUA
apparent Kd [3]: 72.3 nM | apparent Kd [4]: 22.6 nM

UAGGACGAACAGUGCCGUGGAACGAAGGAUAUACAGGGACGUCGGCUCACAUGAGGAUCACCCAUGUAGAAGGUCGACACGCGC
apparent Kd [3]: 8.91 nM | apparent Kd [4]: 48.3 nM

UAGGGUGUACGAGGAUAUGGGCAUUGGUGGAUCUCAGAAGGCGUAUACGCGCGCAGACAUGAGGAUCACCCAUGUACCCGGCUU
apparent Kd [1]: 62.8 nM | apparent Kd [2]: 23.6 nM

UAGUAGUGAGGAUAUACAUGGAUAUACAUUCAUGUGGACCUACAUGAGGAUCACCCAUGUAGAAGGCACUACUA
apparent Kd [3]: 41.9 nM | apparent Kd [4]: 91.4 nM

UAGUAUAAGGGCAUUAAACAUGAGGAUCACCCAUGUACGAUAGAGGAUAUGCAUUUCAGUUGAGAGUAGAAGGUUAGAGAAUUG
apparent Kd [3]: 37.2 nM | apparent Kd [4]: 43.4 nM

UAGUCGGUAGAUAAUAAUGAUUACAUGAGGAUCACCCAUGUAUAGGAUAUCGUCAGGAAUACUGACGAGAAGGAUACAUCCGAC
apparent Kd [3]: 18 nM | apparent Kd [4]: 26.5 nM

UAGUUAUUCACAGGAUAUCGCCUCUUAUUACAUGAGGAUCACCCAUGUUUACUUAGUUACAUGUUCGAGAAGGGUGUAGCCGUU
apparent Kd [3]: 491 nM | apparent Kd [4]: 554 nM
